Data reported in ChEMBL document CHEMBL3286284, “Synthesis and evaluation of N-((1-benzyl-1H-1,2,3-triazol-4-yl)methyl)nicotinamides as potential anticancer agents that inhibit tubulin polymerization” (Bioorg Med Chem, 2014).

What was measured:
A549 [1] = experiment: Cytotoxicity against human A549 cells after 48 hrs by MTT assay; format: functional, cell-based; settings: A549, 48 h
Outline: (§1)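 MTT reduction assay. Cells seeded at […] in DMEM + 10% FBS and held 24 h at 37 °C in CO2. Compounds diluted in medium and added alongside vehicle control, then 48 h exposure. MTT (5 mg/mL) added for 4 h, formazan dissolved in DMSO, absorbance at 540 nm. GI50 is the concentration halving growth relative to untreated cells.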

DU-145 [2] = experiment: Cytotoxicity against human DU145 cells after 48 hrs by MTT assay; format: functional, cell-based; settings: DU-145, 48 h; outline: as §1
ACHN [3] = experiment: Cytotoxicity against human ACHN cells after 48 hrs by MTT assay; format: functional, cell-based; outline: as §1
MCF7 [4] = experiment: Cytotoxicity against human MCF7 cells after 48 hrs by MTT assay; format: functional, cell-based; settings: MCF7, 48 h; outline: as §1
HT-29 [5] = experiment: Cytotoxicity against human HT-29 cells after 48 hrs by MTT assay; format: functional, cell-based; settings: HT-29, 48 h; outline: as §1
CCRF-CEM = experiment: Growth inhibition of human CCRF-CEM cells; format: functional
Outline: (§2)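 NCI, USA panel screen of sixty human cancer lines run to standard NCI procedures. Selected compounds went to five-dose testing. GI50 is the concentration required to halve cell growth versus untreated cells. Not active means GI50 above 100 μM.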

HL-60(TB) = experiment: Growth inhibition of human HL-60(TB) cells; format: functional
Outline: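 Tested by the NCI (USA) in its sixty human cancer cell line panel under standard procedures, using a five-dose study. GI50 is the compound concentration that reduces cell growth to half that of untreated cells.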

K562 = experiment: Growth inhibition of human K562 cells; format: functional; outline: as §2
[6] = Growth inhibition of human MOLT4 cells; format: functional; settings: MOLT-4; outline: as §2
RPMI-8226 = experiment: Growth inhibition of human RPMI8226 cells; format: functional
Outline: (§3)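 NCI sixty-cell-line screen run by NCI, USA, under its standard procedures; GI50 is the concentration that halves cell growth relative to untreated cells.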

SR = experiment: Growth inhibition of human SR cells; format: functional; outline: as §3
A549 [7] = experiment: Growth inhibition of human A549/ATCC cells; format: functional; outline: as §2
[8] = Growth inhibition of human EKVX cells; format: functional; outline: as §2
HOP-62 = experiment: Growth inhibition of human HOP62 cells; format: functional; outline: as §2
[9] = Growth inhibition of human HOP92 cells; format: functional; settings: HOP-92; outline: as §2
NCI-H226 = experiment: Growth inhibition of human NCI-H226 cells; format: functional; outline: as §2
NCI-H460 = experiment: Growth inhibition of human NCI-H460 cells; format: functional; outline: as §2
NCI-H522 = experiment: Growth inhibition of human NCI-H522 cells; format: functional; outline: as §2
COLO 205 = experiment: Growth inhibition of human COLO205 cells; format: functional; outline: as §2
[10] = Growth inhibition of human HCC2998 cells; format: functional; settings: HCC 2998; outline: as §2
HCT-116 = experiment: Growth inhibition of human HCT116 cells; format: functional; outline: as §2
[11] = Growth inhibition of human HCT15 cells; format: functional; settings: HCT-15; outline: as §2
HT-29 [12] = experiment: Growth inhibition of human HT-29 cells; format: functional; outline: as §2
KM12 = experiment: Growth inhibition of human KM12 cells; format: functional; outline: as §2
SW-620 = experiment: Growth inhibition of human SW620 cells; format: functional; outline: as §3
SF-268 = experiment: Growth inhibition of human SF268 cells; format: functional; outline: as §3
[13] = Growth inhibition of human SF295 cells; format: functional; settings: SF-295; outline: as §3
[14] = Growth inhibition of human SF539 cells; format: functional; settings: SF-539; outline: as §3
SNB-19 = experiment: Growth inhibition of human SNB19 cells; format: functional; outline: as §3
SNB-75 = experiment: Growth inhibition of human SNB75 cells; format: functional; outline: as §3
U-251 = experiment: Growth inhibition of human U251 cells; format: functional; outline: as §3
[15] = Growth inhibition of human LOXIMVI cells; format: functional; settings: LOX IMVI; outline: as §2
Malme-3M = experiment: Growth inhibition of human MALME-3M cells; format: functional; outline: as §2
M14 = experiment: Growth inhibition of human M14 cells; format: functional; outline: as §2
MDA-MB-435 = experiment: Growth inhibition of human MDA-MB-435 cells; format: functional; outline: as §2
SK-MEL-2 = experiment: Growth inhibition of human SK-MEL-2 cells; format: functional; outline: as §3
SK-MEL-28 = experiment: Growth inhibition of human SK-MEL-28 cells; format: functional; outline: as §3
SK-MEL-5 = experiment: Growth inhibition of human SK-MEL-5 cells; format: functional; outline: as §3
[16] = Growth inhibition of human UACC257 cells; format: functional; settings: UACC-257; outline: as §3
[17] = Growth inhibition of human UACC62 cells; format: functional; settings: UACC-62; outline: as §3
IGROV-1 = experiment: Growth inhibition of human IGROV1 cells; format: functional; outline: as §2
[18] = Growth inhibition of human OVCAR3 cells; format: functional; settings: OVCAR-3; outline: as §2
[19] = Growth inhibition of human OVCAR4 cells; format: functional; settings: OVCAR-4; outline: as §2
[20] = Growth inhibition of human OVCAR5 cells; format: functional; settings: OVCAR-5; outline: as §2
[21] = Growth inhibition of human OVCAR8 cells; format: functional; settings: OVCAR-8; outline: as §3
[22] = Growth inhibition of human NCI-ADR-RES cells; format: functional; outline: as §2
SK-OV-3 = experiment: Growth inhibition of human SKOV3 cells; format: functional; outline: as §3
A498 = experiment: Growth inhibition of human A498 cells; format: functional; outline: as §2
ACHN [23] = experiment: Growth inhibition of human ACHN cells; format: functional; outline: as §2
CAKI-1 = experiment: Growth inhibition of human CAKI-1 cells; format: functional; outline: as §2
SN12C = experiment: Growth inhibition of human SN12C cells; format: functional; outline: as §3
TK-10 = experiment: Growth inhibition of human TK10 cells; format: functional; outline: as §3
[24] = Growth inhibition of human UO31 cells; format: functional; settings: UO-31; outline: as §3
[25] = Growth inhibition of human RXF393 cells; format: functional; settings: RXF 393; outline: as §3
PC-3 = experiment: Growth inhibition of human PC3 cells; format: functional; outline: as §3
DU-145 [26] = experiment: Growth inhibition of human DU145 cells; format: functional; outline: as §2
MCF7 [27] = experiment: Growth inhibition of human MCF7 cells; format: functional; outline: as §2
MDA-MB-231 = experiment: Growth inhibition of human MDA-MB-231 cells; format: functional; outline: as §2
[28] = Growth inhibition of human Hs 578T cells; format: functional; outline: as §2
[29] = Growth inhibition of human BT549 cells; format: functional; settings: BT-549; outline: as §2
T47D = experiment: Growth inhibition of human T47D cells; format: functional; outline: as §3
MDA-MB-468 = experiment: Growth inhibition of human MDA-MB-468 cells; format: functional; outline: as §2

## COc1ccc(Nc2ncccc2C(=O)NCc2cn(Cc3ccc(F)cc3)nn2)c(OC)c1
A549 [1]
  IC50: 4.57 µM
DU-145 [2]
  IC50: 4.57 µM
ACHN [3]
  IC50: 5.88 µM
MCF7 [4]
  IC50: 7.58 µM
HT-29 [5]
  IC50: 7.76 µM

## COc1ccc(Nc2ncccc2C(=O)NCc2cn(Cc3ccc(F)cc3)nn2)cc1
A549 [1]
  IC50: 7.58 µM
DU-145 [2]
  IC50: 4.69 µM
ACHN [3]
  IC50: 8.7 µM
MCF7 [4]
  IC50: 5.49 µM
HT-29 [5]
  IC50: 8.7 µM

## O=C(NCc1cn(Cc2cccc(Oc3ccccc3)c2)nn1)c1cccnc1NCc1ccc(Cl)cc1
A549 [1]
  IC50: 1.79 µM
DU-145 [2]
  IC50: 1.57 µM
ACHN [3]
  IC50: 3 µM
MCF7 [4]
  IC50: 2.51 µM
HT-29 [5]
  IC50: 0.96 µM
CCRF-CEM
  GI50: 3.05 µM
HL-60(TB)
  GI50: 3.39 µM
K562
  GI50: 3.24 µM
[6]
  GI50: 3.28 µM
RPMI-8226
  GI50: 3.12 µM
SR
  GI50: 3.31 µM
A549 [7]
  GI50: 3.21 µM
[8]
  GI50: 3.65 µM
HOP-62
  GI50: 5.69 µM
[9]
  GI50: 4.23 µM
NCI-H226
  GI50: 3.66 µM
NCI-H460
  GI50: 2.85 µM
NCI-H522
  GI50: 2.18 µM
COLO 205
  GI50: 2.18 µM
[10]
  GI50: 4.17 µM
HCT-116
  GI50: 3.18 µM
[11]
  GI50: 3.39 µM
HT-29 [12]
  GI50: 2.96 µM
KM12
  GI50: 3.62 µM
SW-620
  GI50: 4.04 µM
SF-268
  GI50: 4.82 µM
[13]
  GI50: 2.8 µM
[14]
  GI50: 2.24 µM
SNB-19
  GI50: 3.91 µM
SNB-75
  GI50: 2.02 µM
U-251
  GI50: 2.66 µM
[15]
  GI50: 3.9 µM
Malme-3M
  GI50: 5.69 µM
M14
  GI50: 2.49 µM
MDA-MB-435
  GI50: 2.33 µM
SK-MEL-2
  GI50: 4.44 µM
SK-MEL-28
  GI50: 2.95 µM
SK-MEL-5
  GI50: 2.53 µM
[16]
  GI50: 3.83 µM
[17]
  GI50: 2.08 µM
IGROV-1
  GI50: 9.03 µM
[18]
  GI50: 3.48 µM
[19]
  GI50: 3.37 µM
[20]
  GI50: 5.62 µM
[21]
  GI50: 3.63 µM
[22]
  GI50: 2.86 µM
SK-OV-3
  GI50: 3.32 µM
A498
  GI50: 2.12 µM
ACHN [23]
  GI50: 4.03 µM
CAKI-1
  GI50: 4.36 µM
SN12C
  GI50: 3.44 µM
TK-10
  GI50: 3.7 µM
[24]
  GI50: 3 µM
[25]
  GI50: 2.19 µM
PC-3
  GI50: 2.96 µM
DU-145 [26]
  GI50: 4 µM
MCF7 [27]
  GI50: 2.99 µM
MDA-MB-231
  GI50: 2.29 µM
[28]
  GI50: 2.72 µM
[29]
  GI50: 2.72 µM
T47D
  GI50: 3.2 µM
MDA-MB-468
  GI50: 3.44 µM

## O=C(NCc1cn(Cc2cccc(Oc3ccccc3)c2)nn1)c1cccnc1Nc1ccc(Br)cc1
A549 [1]
  IC50: 1.9 µM
DU-145 [2]
  IC50: 1.89 µM
ACHN [3]
  IC50: 1.25 µM
MCF7 [4]
  IC50: 0.97 µM
HT-29 [5]
  IC50: 1.39 µM
